Source: the array DNA melting data of Ke et al. (doi:10.1101/2024.01.08.574731)

Legend:
[1] = folding enthalpy; higher = less favourable; fluorescence melt of hairpins on a sequencing array, two-state fit; details: sodium 0.088 M
Summary of the method: (§1)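 On a sequenced MiSeq flow cell, library hairpins with annealed Cy3 and quencher oligos were imaged for Cy3 fluorescence in 2.5 °C steps up to 60 °C, in 50 mM Na-HEPES pH 8.0, 25 mM NaCl. Normalisation used pre-quench Cy3 and control constructs. Bootstrapped two-state fits gave melting temperature and folding enthalpy, combined by inverse variance across four replicates and with fitted temperatures raised by 9.35 °C to match UV melts.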

[2] = melting temperature; fluorescence melt of hairpins on a sequencing array, two-state fit, raised by 9.35 °C to match UV melts; details: sodium 0.088 M
Summary of the method: as §1

Sequence | folding enthalpy [1] [kcal/mol] | Tm [2] [°C]
GCCCGGCGAAAGCCGTGC ((.((((....)))).)) | -13.9 | 59.8
GATCTGGATCAGATC ((((((...)))))) | -29.6 | 47.9
GTACACGAAAGTGCGTAC ((((((....)))..))) | -10.7 | 30.8
GCTTGGCGAAAGCGTAGC (((..((....))..))) | -16.2 | 39.6
GTACACGAAAGTGGTTAC ((((((....)))..))) | -10.7 | 30.5
GGACACGAAAGTGGTCC ((((((....))).))) | -21.6 | 57
GGTATACCGAAAGGTACC (((..(((....)))))) | -12.8 | 36.4
GATCCCTCCGGGGATC ((((((....)))))) | -31.3 | 65.3
GTCGCAGGAAACTGCGGC (.(((((....))))).) | -32.2 | 64.5
GCGTAAATACGC ((((....)))) | -25.4 | 50
GGAACGGGAAACCGTCCC ((.((((....)))).)) | -18.5 | 48.2
GCTCAGCGAAAGCTATGC ((..(((....)))..)) | -12.6 | 36.4
GGCTTCGAAAGAAAGCC ((((((....))).))) | -38.1 | 55
GGGTTCGAAAGAAATCCC ((((((....)))..))) | -21.3 | 33.6
GGAAGCGAAAGCTCATCC ((((((....)))..))) | -10 | 29
GATCTTCTGGAAGATC ((((((....)))))) | -46.2 | 49.7
GGCAATGGAAACATTACC ((.((((....)))).)) | -26.7 | 37.3
GCTCACGAAAGTGTGAGC ((((((....)))..))) | -34 | 55.8

Sequence | folding enthalpy [1] [kcal/mol] | Tm [2] [°C]
GCCTTCGAAAGAACGGC ((((((....))).))) | -29.2 | 48.2
GCGTTGCGAAAGCAAAGC ((.((((....)))).)) | -30.4 | 66
GGATCCGAAAGGATCTCC ((((((....)))..))) | -9.17 | 53.6
GCTTAAGGAAACCTAAGC (((((.(....).))))) | -22.8 | 35.7
GAGCACGAAAGTGTGCTC ((((((....)))..))) | -31.2 | 58.6
GACCGACGAAAGTCAGTC (((.(((....))).))) | -23.5 | 47.9
GCGGTACGAAAGTACGC (((.(((....)))))) | -26.4 | 60.7
CGGACGGAAACGTTCCG ((((((....))).))) | -27.5 | 51.2
GTTAGTCGAAAGACAAC (((.(((....)))))) | -20.4 | 39.5
GCGACTACGAAAGTACGC (((..(((....)))))) | -25.8 | 42.5
GACTTGCCGAAAGGCGTC (((..(((....)))))) | -11.6 | 36.4
CGTTTGAAAAAACG (((((....))))) | -21.2 | 47.3
GATGACGAAAGTCTGATC ((((((....)))..))) | -12.1 | 33.1
GCTGCGCGAAAGCGCCGC ((.((((....)))).)) | -15.3 | 63.1
GTCCGAGAAATCGGAC ((((((....)))))) | -34.5 | 65.9
GACCCGGGAAACCGGGCC (.(((((....))))).) | -12.6 | 53.3
GTTTTCGAAAGAAAAAAC ((((((....)))..))) | -11.1 | 29.8
